# Source: ChEMBL document CHEMBL5724801, “EUbOPEN Chemogenomics Library - Multiplex” (2024)
# Values joined by “and” are separate entries in the source; they are usually repeats but may differ in a detail not shown here. Equal values may be shown once.
# How the values were obtained:
# HEK-293T = experiment: Multiplex assay against HEK293T; type: toxicity, cell-based; conditions: human
# Summary of the method: (§1)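 On a CQ1 microscope at 37°C and 5% CO2, live cells were imaged after compound addition. They had been stained at seeding with Hoechst33342, BioTracker Green Microtubule Cytoskeleton Dye, MitoTracker Red and Annexin V Alexa Fluor 680. CellPathfinder machine-learning gating assigned cells to Hoechst high-intensity objects or normal cells, normal cells to healthy, pyknosed or fragmented nuclei, and pyknosed cells to mitotic or apoptotic. Tubulin, mitochondrial-mass and membrane-permeability phenotypes are per cents of healthy-nucleus cells.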
# U2OS = experiment: Multiplex assay against U2OS; type: toxicity, cell-based; conditions: human; summary of the method: as §1
# [1] = 24 h, 10 µM, compound concentration 10 uM
# [2] = 48 h, 1 µM, compound concentration 1 uM
# [3] = 48 h, 10 µM, compound concentration 10 uM
# [4] = 12 h, 1 µM, compound concentration 1 uM
# [5] = 12 h, 10 µM, compound concentration 10 uM
# [6] = 24 h, 1 µM, compound concentration 1 uM
smiles,measurement,setting,value
O=C(Nc1ccccc1Cl)c1cnc2ccc(C3CCNCC3)cn12.O=C(O)C(=O)O,Population Healthy Nuclei (%),HEK-293T; [1],43.72% and 18%
same,Population Hoechst High Intensity Objects (%),HEK-293T; [1],0%
same,Population Membrane Permeable-Phenotype (%),HEK-293T; [1],0.99% and 3.7%
same,Population Mitochondria Different-Phenotype (%),HEK-293T; [1],74.26% and 51.85%
same,Population Mitotic Cells (%),HEK-293T; [1],65.55% and 70.09%
same,Population Normal (%),HEK-293T; [1],100%
same,Population Pyknosed Nuclei (%),HEK-293T; [1],51.52% and 78%
same,Population Tubulin-Different-Phenotype (%),HEK-293T; [1],81.19% and 40.74%
same,Total Cell Count,HEK-293T; [1],231 and 150
same,Population Apoptotic (%),HEK-293T; [2],9.3% and 24.49%
same,Population Fragmented Nuclei (%),HEK-293T; [2],3.3% and 6.21%
same,Population Healthy Nuclei (%),HEK-293T; [2],83.82% and 32.92%
same,Population Hoechst High Intensity Objects (%),HEK-293T; [2],0.1% and 0%
same,Population Membrane Permeable-Phenotype (%),HEK-293T; [2],2.62% and 1.89%
same,Population Mitochondria Different-Phenotype (%),HEK-293T; [2],28.13% and 43.4%
same,Population Mitotic Cells (%),HEK-293T; [2],90.7% and 75.51%
same,Population Normal (%),HEK-293T; [2],99.9% and 100%
same,Population Apoptotic (%),HEK-293T; [3],20% and 23.23%
same,Population Fragmented Nuclei (%),HEK-293T; [3],3.53% and 4.03%
same,Population Healthy Nuclei (%),HEK-293T; [3],73.65% and 29.53%
same,Population Hoechst High Intensity Objects (%),HEK-293T; [3],0.21% and 0%
same,Population Membrane Permeable-Phenotype (%),HEK-293T; [3],1.97% and 0%
same,Population Mitochondria Different-Phenotype (%),HEK-293T; [3],64.51% and 56.82%
same,Population Mitotic Cells (%),HEK-293T; [3],80% and 76.77%
same,Population Normal (%),HEK-293T; [3],99.79% and 100%
same,Population Pyknosed Nuclei (%),HEK-293T; [3],22.82% and 66.44%
same,Population Tubulin-Different-Phenotype (%),HEK-293T; [3],33.24% and 81.82%
same,Population Apoptotic (%),U2OS; [4],34.62% and 26.09%
same,Population Fragmented Nuclei (%),U2OS; [4],1.77% and 0.57%
same,Population Healthy Nuclei (%),U2OS; [4],86.73% and 86.21%
same,Population Hoechst High Intensity Objects (%),U2OS; [4],0%
same,Population Membrane Permeable-Phenotype (%),U2OS; [4],0.77% and 5.33%
same,Population Mitochondria Different-Phenotype (%),U2OS; [4],0% and 4%
same,Population Mitotic Cells (%),U2OS; [4],65.38% and 73.91%
same,Population Normal (%),U2OS; [4],100%
same,Population Pyknosed Nuclei (%),U2OS; [4],11.5% and 13.22%
same,Population Tubulin-Different-Phenotype (%),U2OS; [4],0.26% and 0.67%
same,Total Cell Count,U2OS; [4],452 and 174
same,Population Apoptotic (%),U2OS; [5],36.51% and 44.74%
same,Population Fragmented Nuclei (%),U2OS; [5],2.48% and 4.95%
same,Population Healthy Nuclei (%),U2OS; [5],81.93% and 76.24%
same,Population Hoechst High Intensity Objects (%),U2OS; [5],0%
same,Population Membrane Permeable-Phenotype (%),U2OS; [5],2.42% and 7.79%
same,Population Mitochondria Different-Phenotype (%),U2OS; [5],0% and 9.09%
same,Population Mitotic Cells (%),U2OS; [5],63.49% and 55.26%
same,Population Normal (%),U2OS; [5],100%
same,Population Pyknosed Nuclei (%),U2OS; [5],15.59% and 18.81%
same,Population Tubulin-Different-Phenotype (%),U2OS; [5],5.14% and 3.25%
same,Total Cell Count,U2OS; [5],404 and 202
same,Population Apoptotic (%),U2OS; [6],38.71% and 50%
same,Population Fragmented Nuclei (%),U2OS; [6],2.92% and 3.06%
same,Population Healthy Nuclei (%),U2OS; [6],81.98% and 83.84%
same,Population Hoechst High Intensity Objects (%),U2OS; [6],0%
same,Population Membrane Permeable-Phenotype (%),U2OS; [6],0.79% and 4.17%
same,Population Mitochondria Different-Phenotype (%),U2OS; [6],0% and 3.12%
same,Population Mitotic Cells (%),U2OS; [6],61.29% and 50%
same,Population Normal (%),U2OS; [6],100%
same,Population Pyknosed Nuclei (%),U2OS; [6],15.1% and 13.1%
same,Population Tubulin-Different-Phenotype (%),U2OS; [6],0.59% and 1.56%
same,Total Cell Count,U2OS; [6],616 and 229
same,Population Apoptotic (%),U2OS; [1],50% and 42.31%
same,Population Fragmented Nuclei (%),U2OS; [1],3.44% and 5.18%
same,Population Healthy Nuclei (%),U2OS; [1],75.51% and 63.75%
same,Population Hoechst High Intensity Objects (%),U2OS; [1],0.2% and 0.4%
same,Population Membrane Permeable-Phenotype (%),U2OS; [1],2.14% and 8.12%
same,Population Mitochondria Different-Phenotype (%),U2OS; [1],0.8% and 10.62%
same,Population Mitotic Cells (%),U2OS; [1],50% and 57.69%
same,Population Normal (%),U2OS; [1],99.8% and 99.6%
same,Population Pyknosed Nuclei (%),U2OS; [1],21.05% and 31.08%
same,Population Tubulin-Different-Phenotype (%),U2OS; [1],4.02% and 2.5%
same,Total Cell Count,U2OS; [1],495 and 252
same,Population Apoptotic (%),U2OS; [2],50.86% and 56.25%
same,Population Fragmented Nuclei (%),U2OS; [2],4.49% and 3.81%
same,Population Healthy Nuclei (%),U2OS; [2],84.2% and 83.11%
same,Population Hoechst High Intensity Objects (%),U2OS; [2],0% and 0.27%
same,Population Membrane Permeable-Phenotype (%),U2OS; [2],2.09% and 5.57%
same,Population Mitochondria Different-Phenotype (%),U2OS; [2],0% and 0.98%
same,Population Mitotic Cells (%),U2OS; [2],49.14% and 43.75%
same,Population Normal (%),U2OS; [2],100% and 99.73%
same,Population Pyknosed Nuclei (%),U2OS; [2],11.32% and 13.08%
same,Population Tubulin-Different-Phenotype (%),U2OS; [2],0.93% and 2.3%
same,Total Cell Count,U2OS; [2],1025 and 368
same,Population Apoptotic (%),U2OS; [3],54.92% and 58.04%
same,Population Fragmented Nuclei (%),U2OS; [3],4.59% and 4.38%
same,Population Healthy Nuclei (%),U2OS; [3],68.57% and 60.62%
same,Population Hoechst High Intensity Objects (%),U2OS; [3],0.96% and 0%
same,Population Membrane Permeable-Phenotype (%),U2OS; [3],5.07% and 11.34%
same,Population Mitochondria Different-Phenotype (%),U2OS; [3],0.81% and 4.64%
same,Population Mitotic Cells (%),U2OS; [3],45.08% and 41.96%
same,Population Normal (%),U2OS; [3],99.04% and 100%
same,Population Pyknosed Nuclei (%),U2OS; [3],26.84% and 35%
same,Population Tubulin-Different-Phenotype (%),U2OS; [3],3.45% and 9.28%
same,Total Cell Count,U2OS; [3],726 and 320
